Results published in ChEMBL document CHEMBL1132999, “Synthesis and oral antitumor activity of tetrakis(carboxylato)platinum(IV) complexes” (J Med Chem, 2000).

Legend:
[1] = Partition coefficient (logP); assay type: physicochemical; conditions: octanol/water
Mus musculus [2] = assay: antitumor activity (survival) by the oral administration of 100 mg/kg scheduled treatment (Q1D x 5) in BDF1 mice inoculated with L1210 leukemia; assay type: functional, organism-based; set-up: dose 100 mg/kg; conditions: at 100 mg/kg
How it was run: (§1)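 BDF1 mice inoculated with L1210 leukaemia and fasted before dosing. Complexes suspended in 0.2 mL 0.5% Tween 80 and given by stomach catheter on days 1-5 (Q1D × 5). Activity expressed as T/C (%), the ratio of mean survival time (days) of treated versus control mice.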

Mus musculus [3] = assay: antitumor activity (survival) by the oral administration of 150 mg/kg scheduled treatment (Q1D x 5) in BDF1 mice inoculated with L1210 leukemia; toxic; assay type: functional, organism-based; set-up: dose 150 mg/kg; how it was run: as §1
L1210 = assay: in vitro antitumor activity (cytotoxicity) against the murine leukemia L1210 cell; assay type: functional, cell-based; conditions: Mus musculus
Mus musculus [4] = assay: antitumor activity (survival) by the oral administration of 150 mg/kg scheduled treatment (Q1D x 5) in BDF1 mice inoculated with L1210 leukemia; assay type: functional, organism-based; set-up: dose 150 mg/kg; conditions: at 150 mg/kg; how it was run: as §1

“[Pt(O2CC3H7)4(dach)]dach : trans-(+/-)-1,2-diaminocyclohexane [listing 1 of 2 here]” showed a logP [1] of 1.54.
For “[Pt(O2CC3H7)4(dach)]dach : trans-(+/-)-1,2-diaminocyclohexane [listing 2 of 2 here]”, the T/C (Mus musculus [2]) was 108%, the T/C (Mus musculus [3]) was “Toxic” and the ED50 (L1210) was 6.2 µM.
For “[Pt(O2CC4H9)4(dach)]dach : trans-(+/-)-1,2-diaminocyclohexane [listing 1 of 2 here]”, the logP [1] was 2.54.
For “[Pt(O2CC4H9)4(dach)]dach : trans-(+/-)-1,2-diaminocyclohexane [listing 2 of 2 here]”, the ED50 (L1210) was over 50 µM and the T/C (Mus musculus [4]) was 107%.
For “[Pt(O2CC5H11)4(dach)]dach : trans-(+/-)-1,2-diaminocyclohexane [listing 1 of 2 here]”, the logP [1] was 3.03.
For “[Pt(O2CC5H11)4(dach)]dach : trans-(+/-)-1,2-diaminocyclohexane [listing 2 of 2 here]”, the ED50 (L1210) was over 50 µM and the T/C (Mus musculus [4]) was 98.9%.
In the case of “[Pt(O2CCH3)4(dach)]dach [listing 1 of 2 here]”, the logP [1] was -1.59.
For “[Pt(O2CCH3)4(dach)]dach [listing 2 of 2 here]”, the ED50 (L1210) was 25.8 µM and the T/C (Mus musculus [4]) was 100%.
Work on [Pt(OH)4(dach)]dach yielded an ED50 (L1210) of 32.6 µM and a T/C (Mus musculus [4]) of 112%.
